ChEMBL document CHEMBL3804761, “Synthesis of a stable and orally bioavailable englerin analogue” (Bioorg Med Chem Lett, 2016)

Columns and labels:
Assay type in all cases: functional
NCI-H226 = assay: Growth inhibition of human NCI-H226 cells assessed as cell growth at 10 uM incubated for 48 hrs by sulforhodamine B assay relative to control; conditions: NCI-H226, 48 h, read-out: Activity
Procedure, shortened: (§1)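 Run in the standard NCI 60-cell-line screen. Cells were exposed to drug for two days, and the read-out was sulforhodamine B staining. Compound was tested at a single final concentration of 10 µM in every line, and results are reported as growth percent.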

HT-29 = assay: Growth inhibition of human HT-29 cells incubated for 48 hrs by sulforhodamine B assay; conditions: HT-29, 48 h
Procedure, shortened: (§2)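 NCI 60-cell-line panel, standard protocol. Cells exposed to compound for two days, growth read by sulforhodamine B staining. Tested at five 10-fold dilutions, top concentration 100 µM, to give dose-response curves.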

[1] = Growth inhibition of human OVCAR8 cells incubated for 48 hrs by sulforhodamine B assay; conditions: OVCAR-8, 48 h; procedure, shortened: as §2
[2] = Growth inhibition of human OVCAR3 cells assessed as cell growth at 10 uM incubated for 48 hrs by sulforhodamine B assay relative to control; conditions: OVCAR-3, 48 h, read-out: Activity; procedure, shortened: as §1
[3] = Growth inhibition of human Caki1 cells assessed as cell growth at 10 uM incubated for 48 hrs by sulforhodamine B assay relative to control; conditions: CAKI-1, 48 h, read-out: Activity; procedure, shortened: as §1
NCI-H322M = assay: Growth inhibition of human NCI-H322M cells assessed as cell growth at 10 uM incubated for 48 hrs by sulforhodamine B assay relative to control; conditions: read-out: Activity; procedure, shortened: as §1
[4] = Growth inhibition of human BT549 cells assessed as cell growth at 10 uM incubated for 48 hrs by sulforhodamine B assay relative to control; conditions: BT-549, 48 h, read-out: Activity; procedure, shortened: as §1
[5] = Growth inhibition of human Caki1 cells incubated for 48 hrs by sulforhodamine B assay; conditions: CAKI-1, 48 h; procedure, shortened: as §2
MDA-MB-231 = assay: Growth inhibition of human MDA-MB-231 cells incubated for 48 hrs by sulforhodamine B assay; conditions: MDA-MB-231, 48 h; procedure, shortened: as §2
A549 [6] = assay: Growth inhibition of human A549/ATCC cells incubated for 48 hrs by sulforhodamine B assay; conditions: A549, 48 h; procedure, shortened: as §2
[7] = Growth inhibition of human TK10 cells incubated for 48 hrs by sulforhodamine B assay; conditions: TK-10, 48 h
Procedure, shortened: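 Tested in the standard NCI 60-cell-line protocol with two-day drug exposure and a sulforhodamine B endpoint. Compounds were first screened at a single final concentration of 10 µM, reported as growth percent. They were then run as five 10-fold dilutions starting from a high concentration of 100 µM to give dose-response curves.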

MDA-MB-435 = assay: Growth inhibition of human MDA-MB-435 cells incubated for 48 hrs by sulforhodamine B assay; conditions: MDA-MB-435, 48 h; procedure, shortened: as §2
[8] = Growth inhibition of human HOP62 cells incubated for 48 hrs by sulforhodamine B assay; conditions: HOP-62, 48 h; procedure, shortened: as §2
[9] = Growth inhibition of human SF539 cells incubated for 48 hrs by sulforhodamine B assay; conditions: SF-539, 48 h; procedure, shortened: as §2
[10] = Growth inhibition of human OVCAR4 cells assessed as cell growth at 10 uM incubated for 48 hrs by sulforhodamine B assay relative to control; conditions: OVCAR-4, 48 h, read-out: Activity; procedure, shortened: as §1
CCRF-CEM = assay: Growth inhibition of human CCRF-CEM cells assessed as cell growth at 10 uM incubated for 48 hrs by sulforhodamine B assay relative to control; conditions: read-out: Activity
Procedure, shortened: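 Single-dose screen in the NCI 60-cell-line panel at one final concentration of 10 µM. Two-day drug exposure with a sulforhodamine B endpoint. Values are growth percent for each cell line.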

[11] = Growth inhibition of human HCT15 cells incubated for 48 hrs by sulforhodamine B assay; conditions: HCT-15, 48 h; procedure, shortened: as §2
Malme-3M = assay: Growth inhibition of human MALME-3M cells incubated for 48 hrs by sulforhodamine B assay; procedure, shortened: as §2
[12] = Growth inhibition of human Hs 578T cells incubated for 48 hrs by sulforhodamine B assay
NCI-H522 = assay: Growth inhibition of human NCI-H522 cells incubated for 48 hrs by sulforhodamine B assay; conditions: NCI-H522, 48 h; procedure, shortened: as §2
K562 = assay: Growth inhibition of human K562 cells incubated for 48 hrs by sulforhodamine B assay; conditions: K562, 48 h; procedure, shortened: as §2
[13] = Growth inhibition of human DU145 cells assessed as cell growth at 10 uM incubated for 48 hrs by sulforhodamine B assay relative to control; conditions: DU-145, 48 h, read-out: Activity; procedure, shortened: as §1
[14] = Growth inhibition of human OVCAR8 cells assessed as cell growth at 10 uM incubated for 48 hrs by sulforhodamine B assay relative to control; conditions: OVCAR-8, 48 h, read-out: Activity; procedure, shortened: as §1
[15] = Growth inhibition of human PC3 cells incubated for 48 hrs by sulforhodamine B assay; conditions: PC-3, 48 h; procedure, shortened: as §2
[16] = Growth inhibition of human SKOV3 cells assessed as cell growth at 10 uM incubated for 48 hrs by sulforhodamine B assay relative to control; conditions: SK-OV-3, 48 h, read-out: Activity; procedure, shortened: as §1
A549 [17] = assay: Growth inhibition of human A549/ATCC cells assessed as cell growth at 10 uM incubated for 48 hrs by sulforhodamine B assay relative to control; conditions: A549, 48 h, read-out: Activity; procedure, shortened: as §1
[18] = Growth inhibition of human SF295 cells incubated for 48 hrs by sulforhodamine B assay; conditions: SF-295, 48 h; procedure, shortened: as §2
[19] = Growth inhibition of human HCT15 cells assessed as cell growth at 10 uM incubated for 48 hrs by sulforhodamine B assay relative to control; conditions: HCT-15, 48 h, read-out: Activity; procedure, shortened: as §1
[20] = Growth inhibition of human HOP62 cells assessed as cell growth at 10 uM incubated for 48 hrs by sulforhodamine B assay relative to control; conditions: HOP-62, 48 h, read-out: Activity; procedure, shortened: as §1
[21] = read-out: pLC50 (the source's name) (converted)

Structure (SMILES): CC(C)[C@@]12C[C@@H](NC(=O)CO)[C@@](C)(O1)[C@@H]1CC[C@@H](C)[C@H]1[C@@H]2OC(=O)/C=C/C1CCCCC1
- growth at 10 µM (NCI-H226): 96.2%
- GI50 (HT-29): > 44.7 µM
- LC50 (HT-29): > 44.7 µM
- TGI (HT-29; read-out: pTGI (converted)): > 44.7 µM
- GI50 [1]: 28.2 µM
- LC50 (concentration killing 50% of cells) [1]: > 44.7 µM
- TGI ([1]; read-out: pTGI (converted)): > 44.7 µM
- growth at 10 µM [2]: 110%
- growth at 10 µM [3]: 88.7%
- growth at 10 µM (NCI-H322M): 97.7%
- growth at 10 µM [4]: 109%
- GI50 [5]: > 44.7 µM
- LC50 [5]: > 44.7 µM
- TGI ([5]; read-out: pTGI (converted)): > 44.7 µM
- GI50 (MDA-MB-231): > 44.7 µM
- CC50 (MDA-MB-231; [21]): > 44.7 µM
- TGI (MDA-MB-231; read-out: pTGI (converted)): > 44.7 µM
- GI50 (A549 [6]): > 44.7 µM
- LC50 (A549 [6]): > 44.7 µM
- TGI (A549 [6]; read-out: pTGI (converted)): > 44.7 µM
- GI50 [7]: > 44.7 µM
- CC50 [7, 21]: > 44.7 µM
- TGI ([7]; read-out: pTGI (converted)): > 44.7 µM
- GI50 (MDA-MB-435): > 44.7 µM
- LC50 (MDA-MB-435): > 44.7 µM
- TGI (MDA-MB-435; read-out: pTGI (converted)): > 44.7 µM
- GI50 [8]: > 44.7 µM
- LC50 [8]: > 44.7 µM
- TGI ([8]; read-out: pTGI (converted)): > 44.7 µM
- GI50 [9]: > 44.7 µM
- LC50 [9]: > 44.7 µM
- TGI ([9]; read-out: pTGI (converted)): > 44.7 µM
- growth at 10 µM [10]: 98.6%
- growth at 10 µM (CCRF-CEM): 128%
- GI50 [11]: > 44.7 µM
- LC50 [11]: > 44.7 µM
- TGI ([11]; read-out: pTGI (converted)): > 44.7 µM
- GI50 (Malme-3M): > 44.7 µM
- LC50 (Malme-3M): > 44.7 µM
- TGI (Malme-3M; read-out: pTGI (converted)): > 44.7 µM
- GI50 ([12]; read-out: GI50): 6.17 µM
- GI50 ([12]; read-out: pGI50 (converted)): 6.17 µM
- CC50 [12, 21]: > 44.7 µM
- TGI ([12]; read-out: pTGI (converted)): 18.6 µM
- GI50 (NCI-H522): > 44.7 µM
- LC50 (NCI-H522): > 44.7 µM
- TGI (NCI-H522; read-out: pTGI (converted)): > 44.7 µM
- GI50 (K562): > 44.7 µM
- CC50 (K562; [21]): > 44.7 µM
- TGI (K562; read-out: pTGI (converted)): > 44.7 µM
- growth at 10 µM [13]: 116%
- growth at 10 µM [14]: 107%
- GI50 [15]: > 44.7 µM
- CC50 [15, 21]: > 44.7 µM
- TGI ([15]; read-out: pTGI (converted)): > 44.7 µM
- growth at 10 µM [16]: 103%
- growth at 10 µM (A549 [17]): 92%
- GI50 [18]: > 44.7 µM
- LC50 (concentration causing 50% net cell kill) [18]: > 44.7 µM
- TGI ([18]; read-out: pTGI (converted)): > 44.7 µM
- growth at 10 µM [19]: 102%
- growth at 10 µM [20]: 108%
